Rows were chosen to be rich in hits. Some 2.3% of all compounds tested hit in one or more screens of this group.
TRPC4 PAM = TRPC4 (mouse) allosteric potentiation | HEK293 TRPC4beta/mu-opioid, DAMGO EC20, Fluo-4 Ca2+ flux; stronger effect = higher value | Q9QUQ5 | B-score at 10 µM | AID 2227 | 0.42% of 310,000 active;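 active means B-score of calcium response area above 5 SD of library B-scores, with initial fluorescence ratio within 5 SD of library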;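 further: B-score of integrated fluorescence ratio over time as area under calcium response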
Target sequence (Q9QUQ5 whole entry, looked up): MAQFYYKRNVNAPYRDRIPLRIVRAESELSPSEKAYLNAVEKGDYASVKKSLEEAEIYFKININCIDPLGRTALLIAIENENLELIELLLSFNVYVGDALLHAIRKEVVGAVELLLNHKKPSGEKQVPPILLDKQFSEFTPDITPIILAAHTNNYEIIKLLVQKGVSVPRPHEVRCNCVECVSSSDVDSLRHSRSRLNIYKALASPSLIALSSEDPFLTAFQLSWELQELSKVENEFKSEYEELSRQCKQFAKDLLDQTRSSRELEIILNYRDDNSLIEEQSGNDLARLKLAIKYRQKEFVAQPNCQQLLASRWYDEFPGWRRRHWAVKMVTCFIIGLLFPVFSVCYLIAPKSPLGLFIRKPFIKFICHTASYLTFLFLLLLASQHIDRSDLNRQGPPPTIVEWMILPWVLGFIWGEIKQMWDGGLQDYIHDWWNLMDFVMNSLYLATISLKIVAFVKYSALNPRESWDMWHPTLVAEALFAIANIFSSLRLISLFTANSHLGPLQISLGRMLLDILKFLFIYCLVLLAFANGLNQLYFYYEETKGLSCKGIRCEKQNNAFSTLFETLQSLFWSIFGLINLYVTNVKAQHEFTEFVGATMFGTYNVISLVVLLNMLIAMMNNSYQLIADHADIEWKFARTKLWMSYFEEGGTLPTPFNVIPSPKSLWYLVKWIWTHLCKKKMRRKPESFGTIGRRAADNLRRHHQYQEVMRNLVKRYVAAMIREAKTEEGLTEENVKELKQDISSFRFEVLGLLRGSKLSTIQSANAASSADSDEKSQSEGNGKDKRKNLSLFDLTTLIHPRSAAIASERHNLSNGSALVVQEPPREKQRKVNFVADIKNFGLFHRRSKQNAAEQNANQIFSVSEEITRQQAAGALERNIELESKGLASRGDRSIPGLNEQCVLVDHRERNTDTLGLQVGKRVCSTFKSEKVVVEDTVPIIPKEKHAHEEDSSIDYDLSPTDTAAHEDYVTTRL
TRPC4 agonist = opens the mouse TRPC4 cation channel; HEK293 TRPC4beta/mu-opioid, Fluo4 calcium fluorescence; stronger effect = higher value; B-score at 10 µM; 0.49% of 310,000 active; AID 2237;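 active means B-score above 5 SD of library B-scores, and initial fluorescence ratio not above library mean plus 5 SD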;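 further: positive B-score marks a calcium rise read as TRPC4 activation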
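Technique: kinetic Fluo4 calcium fluorescence; Test system: TRPC4beta and mu-opioid receptor HEK293 stable cells; Measure: B-scored integrated calcium fluorescence ratio; Benchmarks: low control buffer alone, high control maximal DAMGO; Schedule: 45 min room-temperature Fluo4 loading, 110 s read.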
TRPC6 act = activators of mouse TRPC6 channel | Q61143 | HEK293-TRPC6 membrane potential dye fluorescence; stronger effect = higher value | B-score at 10 µM | 0.13% of 310,000 active;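 active means B-score of the integrated fluorescence ratio above library mean plus 3 SD, and starting fluorescence ratio within library mean plus 5 SD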;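 further: higher score means more depolarization so channel activation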
TRPC6 inhibitor = inhibitors of mouse TRPC6 channel. HEK293-TRPC6, membrane potential dye, ACh-evoked depolarization; stronger effect = lower value. AID 2553. B-score at 10 µM. 1.1% of 310,000 active;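 active means B-score under library mean minus 3 SD, initial fluorescence not abnormally high, positive integrated signal ratio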;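 further: B-score derived from integrated fluorescence ratio over the kinetic read; more negative B-score means stronger inhibition of depolarization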
TRPC4 inh = TRPC4 (mouse) channel inhibition; Q9QUQ5; HEK293 TRPC4beta/mu-opioid, DAMGO-evoked Fluo4 calcium flux; stronger effect = lower value; B-score at 10 µM; 0.39% of 300,000 active; AID 2247;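 active means B-score over 3 SD under the library average, no early fluorescence shift, positive overall ratio signal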
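Material: HEK293 cells with stable TRPC4beta plus mu-opioid receptor expression / Probe or stimulus: DAMGO in two steps, submaximal then maximal / Compound: single concentration per test compound / Technique: kinetic Fluo4 fluorescence imaging of calcium influx / Read-out: per-well B score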
* hit, by the source's call.

Results for CC1CCCCN1S(=O)(=O)c1ccc(C(=O)Nc2sccc2C(N)=O)cc1 (centres undefined) ?
TRPC4 PAM: 11*; TRPC4 agonist: inactive; TRPC6 act: inactive; TRPC6 inhibitor: inactive; TRPC4 inh: inactive

How did CN(C)CCCN(C(=O)c1ccc(Br)s1)c1nc2cc3c(cc2s1)OCO3 do in these assays?
TRPC4 PAM: inactive; TRPC4 agonist: inactive; TRPC6 act: inactive; TRPC6 inhibitor: inactive; TRPC4 inh: -7*

Results for Cc1c(Cl)cccc1NC(=S)NCc1cccn1C ?
TRPC4 PAM: inactive; TRPC4 agonist: inactive; TRPC6 act: inactive; TRPC6 inhibitor: inactive; TRPC4 inh: -6*

Results for COc1ccccc1NC(=O)C(=O)Nc1ccc2c(c1)N(C(=O)C1CC1)CCC2 ?
TRPC4 PAM: inactive; TRPC4 agonist: inactive; TRPC6 act: inactive; TRPC6 inhibitor: inactive; TRPC4 inh: inactive

Results for Cn1c(C(=O)NCCN2CCOCC2)cc2c(=O)n(C)c3ccccc3c21 ?
TRPC4 PAM: inactive; TRPC4 agonist: inactive; TRPC6 act: inactive; TRPC6 inhibitor: inactive; TRPC4 inh: inactive

How did COC1=C(Nc2ccccc2)C(=O)c2ccccc2C1=O do in these assays?
TRPC4 PAM: 13*; TRPC4 agonist: inactive; TRPC6 act: inactive; TRPC6 inhibitor: inactive; TRPC4 inh: inactive

How did CC1CCC(C(=O)NC(C(=O)NCCCN2CCOCC2)C(C)C)CC1 (centres undefined) do in these assays?
TRPC4 PAM: inactive; TRPC4 agonist: inactive; TRPC6 act: inactive; TRPC6 inhibitor: inactive; TRPC4 inh: inactive

Results for CCN1CCN(CC(=O)N2N=C(c3cccs3)CC2c2ccc(C)cc2)C(=O)C1=O (centres undefined) ?
TRPC4 PAM: inactive; TRPC4 agonist: inactive; TRPC6 act: inactive; TRPC6 inhibitor: inactive; TRPC4 inh: inactive

How did CCCCN(C)CCNC(=O)c1cc2cc3ccc(OC)cc3nc2o1 do in these assays?
TRPC4 PAM: 12*; TRPC4 agonist: inactive; TRPC6 act: inactive; TRPC6 inhibitor: inactive; TRPC4 inh: inactive

Results for COc1ccc(CNC(=O)COC(=O)c2cnccn2)cc1 ?
TRPC4 PAM: inactive; TRPC4 agonist: inactive; TRPC6 act: inactive; TRPC6 inhibitor: inactive; TRPC4 inh: inactive

How did COc1ccc(CNCc2cc3c(cc2[N+](=O)[O-])OCO3)cc1 do in these assays?
TRPC4 PAM: inactive; TRPC4 agonist: inactive; TRPC6 act: inactive; TRPC6 inhibitor: -5.3*; TRPC4 inh: inactive

Results for COc1ccc(-n2c(SCC(=O)C(C)(C)C)nc3c(sc(=S)n3-c3ccccc3)c2=O)c(OC)c1 ?
TRPC4 PAM: inactive; TRPC4 agonist: inactive; TRPC6 act: inactive; TRPC6 inhibitor: inactive; TRPC4 inh: inactive

What do the screens show for `COc1ccc(C(=O)Oc2ccc(N(C)S(=O)(=O)c3ccccc3)cc2)cc1[N+](=O)[O-]`?
TRPC4 PAM: inactive; TRPC4 agonist: inactive; TRPC6 act: inactive; TRPC6 inhibitor: inactive; TRPC4 inh: inactive

How did CC(=O)Nc1ccc(NC(=O)Cn2nc(C(=O)Nc3ccc(C)cc3)ccc2=O)cc1 do in these assays?
TRPC4 PAM: inactive; TRPC4 agonist: inactive; TRPC6 act: inactive; TRPC6 inhibitor: inactive; TRPC4 inh: inactive

How did Cc1cccc(CC(Cc2nc3ccccc3[nH]2)c2nc3ccccc3[nH]2)c1 (centres undefined) do in these assays?
TRPC4 PAM: inactive; TRPC4 agonist: inactive; TRPC6 act: inactive; TRPC6 inhibitor: inactive; TRPC4 inh: inactive

What do the screens show for `O=C(c1cccc(S(=O)(=O)N2CCCC2)c1)N1CCN(c2ccccc2)CC1`?
TRPC4 PAM: inactive; TRPC4 agonist: inactive; TRPC6 act: inactive; TRPC6 inhibitor: inactive

How did COc1ccc(C(=O)NNC(=S)NC(=O)c2ccc(F)cc2)cc1Br do in these assays?
TRPC4 PAM: inactive; TRPC4 agonist: 49*; TRPC6 act: inactive; TRPC6 inhibitor: inactive; TRPC4 inh: inactive

Results for Cc1ccc(-n2cc(CNCCCn3cccn3)c(-c3cccc(C)c3)n2)cc1 ?
TRPC4 PAM: inactive; TRPC4 agonist: 43*; TRPC6 act: inactive; TRPC6 inhibitor: inactive; TRPC4 inh: inactive

How did Cc1cccc(CN2CCC(Oc3ccc(C(=O)N4CCCCC4)cc3)CC2)c1 do in these assays?
TRPC4 PAM: inactive; TRPC4 agonist: inactive; TRPC6 act: inactive; TRPC6 inhibitor: inactive; TRPC4 inh: inactive

How did CCn1c2ccc(F)cc2c2nnc(NN)nc21 do in these assays?
TRPC4 PAM: 18*; TRPC4 agonist: inactive; TRPC6 act: inactive; TRPC6 inhibitor: inactive; TRPC4 inh: inactive

Results for O=S(=O)(NC1CCCCC1N1CCN(c2ccccc2F)CC1)c1ccc(Cl)cc1 (centres undefined) ?
TRPC4 PAM: 12*; TRPC4 agonist: inactive; TRPC6 act: inactive; TRPC6 inhibitor: inactive; TRPC4 inh: inactive

What do the screens show for `Cc1ccccc1Nc1c(-c2cccnc2)nc2ccc(Br)cn12`?
TRPC4 PAM: inactive; TRPC4 agonist: inactive; TRPC6 act: inactive; TRPC6 inhibitor: inactive; TRPC4 inh: inactive

What do the screens show for `COc1ccccc1CNCC(=O)N1CC(=O)Nc2ccccc21`?
TRPC4 PAM: inactive; TRPC4 agonist: inactive; TRPC6 act: inactive; TRPC6 inhibitor: inactive; TRPC4 inh: inactive

Results for NC(=O)c1nsc(C(=O)N(c2ccc(F)cc2)C(C(=O)NCC2CCCO2)c2ccc3ncccc3c2)c1N (centres undefined) ?
TRPC4 PAM: inactive; TRPC4 agonist: inactive; TRPC6 act: inactive; TRPC6 inhibitor: inactive; TRPC4 inh: inactive

Results for CCOC(=O)C1=C(C)N(c2ccccc2)C(=O)NC1c1cccc([N+](=O)[O-])c1 (centres undefined) ?
TRPC4 PAM: 15*; TRPC4 agonist: inactive; TRPC6 act: inactive; TRPC6 inhibitor: inactive; TRPC4 inh: inactive

How did Cn1c(=O)n(C)c2cc([N+](=O)[O-])c(N3CCN(S(C)(=O)=O)CC3)cc21 do in these assays?
TRPC4 PAM: inactive; TRPC4 agonist: inactive; TRPC6 act: inactive; TRPC6 inhibitor: inactive; TRPC4 inh: inactive

Results for CC1C(=O)N(Cc2ccccc2F)c2ccccc2N1C(=O)c1c(F)cccc1F (centres undefined) ?
TRPC4 PAM: 10*; TRPC4 agonist: inactive; TRPC6 act: inactive; TRPC6 inhibitor: inactive; TRPC4 inh: inactive

How did CCCCN(CC)CCNC(=O)c1cc2c(=O)n(C)c3ccccc3c2s1 do in these assays?
TRPC4 PAM: 16*; TRPC4 agonist: inactive; TRPC6 act: inactive; TRPC6 inhibitor: inactive; TRPC4 inh: inactive

How did CCOc1cc(CN2CCN(c3ccc(C(C)=O)cc3)CC2)ccc1OC do in these assays?
TRPC4 PAM: 11*; TRPC4 agonist: inactive; TRPC6 act: inactive; TRPC6 inhibitor: inactive; TRPC4 inh: inactive
